In data set [1] the test system is HepG2. As to the kind of experiment: Antitumor activity against human HepG2 cells expressing CES2 gene xenografted in NOD/SCID mouse assessed as inhibition of tumor growth at 3 mg/kg, iv administered on day 7, 14 and 21 after tumor implantation. It counts as functional, organism-based. The arrangement: dose 3 mg/kg. An outline of the steps:
(§1)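 NOD/SCID females, 4–6 weeks old, each given ~1.5 × 10⁷ N-Hep G2 cells s.c. in the left flank; 10 mice/group. Dosed i.v. by tail vein on days 7, 14 and 21, in mg/kg Dox-equivalent, from DMSO diluted into D5W (5% DMSO/95% D5W), 100 µL/mouse. Vehicle-only controls. The 3 mg/kg group was redosed at 5 mg/kg on days 45 and 52. Tumor volume (π × short diameter² × long diameter/6) measured weekly.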
(In xenograft studies the graft and the host belong to different species.)

The test system of data set [2] is HepG2. The experiment in a line: Antitumor activity against human HepG2 cells expressing CES2 gene xenografted in pentyl PABC-doxazolidine-pretreated NOD/SCID mouse assessed as slowing of large, rapidly growing tumor growth at 5 mg/kg, iv administered on day 45 after tumor implantation. It counts as functional, organism-based. Further details: dose 5 mg/kg. An outline of the steps: as §1

The subject of data set [3] is Mus musculus. As to the kind of experiment: Toxicity in NOD/SCID mouse xenografted with human HepG2 cells expressing CES2 gene assessed as survival at 5 mg/kg, iv administered on day 7, 14 and 21 after tumor implantation. The data set is classed as organism-based. The arrangement: dose 5 mg/kg, route intravenous. Particulars: in vivo. The method in brief: (§2)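 Female NOD/SCID mice, 4–6 weeks old, 10 per group. About 1.5 × 10⁷ N-Hep G2 cells were injected s.c. into the left flank. Tail-vein i.v. dosing (mg/kg Dox-equivalent weight) was given on days 7, 14 and 21. Vehicle was 5% DMSO/95% D5W, and controls received vehicle only. Body weight was measured weekly over the first 5 weeks. Survival was followed to study end.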

Data set [4] is described as follows: Toxicity in pentyl PABC-doxazolidine-treated NOD/SCID mouse xenografted with human HepG2 cells expressing CES2 gene assessed as mortality rate at 5 mg/kg, iv administered on day 52 after tumor implantation. It counts as organism-based. Further details: dose 5 mg/kg, route intravenous. Particulars: in vivo, read-out: Activity. An outline of the steps: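 NOD/SCID females carried s.c. left-flank N-Hep G2 xenografts (about 1.5 × 10⁷ cells). They first received i.v. 3 mg/kg Dox-equivalent on days 7, 14 and 21. The same group was then redosed i.v. at 5 mg/kg on days 45 and 52 in 5% DMSO/95% D5W. There were 10 mice per group. Deaths were counted to the end of the study.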

The subject of data set [5] is Mus musculus. As to the kind of experiment: Toxicity in NOD/SCID mouse xenografted with human HepG2 cells expressing CES2 gene assessed as body weight change at 4 mg/kg, iv administered on day 7, 14 and 21 after tumor implantation. The data set is classed as organism-based. Further details: dose 4 mg/kg, route intravenous. As to conditions: in vivo. An outline of the steps:
as §2

Data set [6] relates to Mus musculus. As to the kind of experiment: Toxicity in NOD/SCID mouse xenografted with human HepG2 cells expressing CES2 gene assessed as body weight loss at 5 mg/kg, iv administered on day 7, 14 and 21 after tumor implantation measured after 3 weeks. It counts as organism-based. Further details: dose 5 mg/kg, route intravenous. Particulars: in vivo, 504 h. An outline of the steps:
(§3)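 Same NOD/SCID N-Hep G2 flank xenograft model: i.v. tail-vein dosing on days 7, 14 and 21 in 5% DMSO/95% D5W, doses in Dox-equivalent mg/kg, 10 mice/group, vehicle controls. Body weight recorded weekly and followed over the first 5 weeks.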

The test system of data set [7] is Mus musculus. As to the kind of experiment: Toxicity in NOD/SCID mouse xenografted with human HepG2 cells expressing CES2 gene assessed as body weight loss at 5 mg/kg, iv administered on day 7, 14 and 21 after tumor implantation measured after 5 weeks. The data set is classed as organism-based. Further details: dose 5 mg/kg, route intravenous. Particulars: in vivo, 840 h. An outline of the steps: as §3

The test system of data set [8] is NCI-H1435. As to the kind of experiment: Antitumor activity against human NCI-H1435 cells expressing CES2 gene xenografted in athymic nude mouse assessed as inhibition of tumor growth at 4 mg/kg, iv administered on day 7, 14 and 21 after tumor implantation. Further details: dose 4 mg/kg. It counts as functional, organism-based. An outline of the steps: (§4)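 Athymic nude females, 4–6 weeks old, given ~2 × 10⁶ H1435 cells s.c. in the left flank on day 0; 10 mice/group. I.v. tail-vein doses (Dox-equivalent mg/kg) in 5% DMSO/95% D5W on days 7, 14 and 21, with all groups retreated on days 56, 63 and 70; vehicle controls. Caliper volume π × short² × long/6. Cube roots analysed with day-7 size as baseline covariate, by period.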

Data set [9] has as its system NCI-H1435. As to the kind of experiment: Antitumor activity against human NCI-H1435 cells expressing CES2 gene xenografted in athymic nude mouse assessed as inhibition of tumor growth at 3 mg/kg, iv administered on day 7, 14 and 21 after tumor implantation. It counts as functional, organism-based. Further details: dose 3 mg/kg. An outline of the steps:
as §4

Data set [10] deals with NCI-H1435. The experiment in a line: Antitumor activity against human NCI-H1435 cells expressing CES2 gene xenografted in pentyl PABC-doxazolidine-pretreated athymic nude mouse assessed as inhibition of tumor growth at 3 to 4 mg/kg, iv administered on day 63 after tumor implantation. The data set is classed as functional, organism-based. The method in brief: as §4
In data set [11] the test system is NCI-H1435. As to the kind of experiment: Antitumor activity against human NCI-H1435 cells expressing CES2 gene xenografted in pentyl PABC-doxazolidine-pretreated athymic nude mouse assessed as inhibition of tumor growth at 3 to 4 mg/kg, iv administered on day 70 after tumor implantation. The data set is classed as functional, organism-based. An outline of the steps: as §4

Data set [12] has as its system Mus musculus. The experiment in a line: Toxicity in athymic nude mouse xenografted with human NCI-H1435 cells expressing CES2 gene assessed as occurrence of diarrhea at 3 to 4 mg/kg, iv administered on day 7, 14 and 21 after tumor implantation. It counts as organism-based. Further details: dose 3-4 mg/kg, route intravenous. Particulars: in vivo.
The test system of data set [13] is NCI-H1435. The experiment in a line: Antitumor activity against human NCI-H1435 cells expressing CES2 gene xenografted in athymic nude mouse assessed as reduction in tumor size at 3 to 4 mg/kg, iv administered on day 7, 14 and 21 after tumor implantation. The data set is classed as functional, organism-based. An outline of the steps:
as §4

For data set [14], the system named is Mus musculus. The experiment in a line: Toxicity in athymic nude mouse xenografted with human NCI-H1435 cells expressing CES2 gene assessed as myofibril disorganization and vacuolization of heart tissue administered with six iv injection of 3 to 4 mg/kg by hematoxylin/eosin staining-based microscopy. It counts as organism-based. Further details: dose 3-4 mg/kg, route intravenous. Particulars: in vivo. An outline of the steps:
(§5)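 Hearts and livers taken from the H1435 nude-mouse study (six i.v. injections) after CO₂/cervical dislocation. Fixed in 10% formalin for 24 h, paraffin-embedded, and cut at 4 µm. Slides deparaffinized in xylene and ethanol, stained with Mayer's hematoxylin for 2 min, blued in 1% ammonium hydroxide, and counterstained with eosin for 30 s. Examined by light microscopy.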

Data set [15] deals with Mus musculus. The experiment in a line: Toxicity in athymic nude mouse xenografted with human NCI-H1435 cells expressing CES2 gene assessed as appearance of fibrotic damage in heart tissue administered with six iv injection of 3 to 4 mg/kg by hematoxylin/eosin staining-based microscopy. The data set is classed as organism-based. As to conditions: in vivo. The arrangement: dose 3-4 mg/kg, route intravenous. An outline of the steps: as §5

Data set [16] concerns Mus musculus. The experiment in a line: Toxicity in iv dosed athymic nude mouse xenografted with human NCI-H1435 cells expressing CES2 gene assessed as appearance of cytoplasmic lipid droplets in hepatocytes administered as six injection by hematoxylin/eosin staining-based microscopy. It counts as organism-based, Hepatocyte. The method in brief:
as §5

In data set [17] the test system is Mus musculus. The experiment in a line: Toxicity in athymic nude mouse xenografted with human NCI-H1435 cells expressing CES2 gene assessed as occurrence of fatty liver administered with six iv injection of 3 mg/kg by hematoxylin/eosin staining-based microscopy. It counts as organism-based. Further details: dose 3 mg/kg, route intravenous. As to conditions: in vivo. An outline of the steps:
as §5

Data set [18] concerns Mus musculus. The experiment in a line: Toxicity in athymic nude mouse xenografted with human NCI-H1435 cells expressing CES2 gene assessed as vacuolar degeneration of kidney tissue administered with six iv injection of 3 to 4 mg/kg by hematoxylin/eosin staining-based microscopy. It counts as organism-based. The arrangement: dose 3-4 mg/kg, route intravenous. Particulars: in vivo. An outline of the steps:
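Kidney and ileum taken from the H1435 nude-mouse study (six i.v. injections). Formalin-fixed for 24 h, paraffin-embedded, and cut into 4 µm sections. Sections deparaffinized in xylene, rehydrated through an ethanol series, stained in Harris hematoxylin for 50 s with eosin, then dehydrated and mounted. Morphology assessed by microscopy.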

The next data set deals with NCI60. The experiment in a line: Growth inhibition of human NCI60 cells after 2 days by sulforhodamine B assay. It counts as functional, cell-based.
For a further data set, the species on record is Homo sapiens. As to the kind of experiment: Metabolic stability in human plasma up to 24 hrs by reverse-phase HPLC analysis.

Each structure is given as a SMILES string. Active and inactive are the calls of the source. The calls are words filed in the database; no cut-off is given here.

With `CCCCCOC(=O)Nc1ccc(COC(=O)N2CO[C@@H]3[C@H](C)O[C@@H](O[C@H]4C[C@](O)(C(=O)CO)Cc5c(O)c6c(c(O)c54)C(=O)c4c(OC)cccc4C6=O)C[C@@H]32)cc1`, the inhibition entry in the data set with HepG2 [1] was “inactive”. Besides, the outcome in the data set on HepG2 [2] was Active. The Activity entry with Mus musculus [3] is reported as “Non-toxic”; in the data set on Mus musculus [5], “Active”; with Mus musculus [6], 18%; with Mus musculus [7], 10%; in the data set on Mus musculus [12] it was “Non-toxic”; with Mus musculus [14], “Non-toxic”. Further, the Activity entry in the data set with Mus musculus [15] was “Non-toxic”; in the data set on Mus musculus [16], “Dose-dependent effect”; in the data set on Mus musculus [17], “Non-toxic”; in the data set on Mus musculus [18] it was “Non-toxic”. Also, the mortality in data set [4] worked out at 60%. In addition, the inhibition result in the data set with NCI-H1435 [8], with NCI-H1435 [9], in the data set with NCI-H1435 [10] and with NCI-H1435 [11] was “Active” in each case. In addition, the outcome with NCI-H1435 [13] was inactive. The “growth inhibition (GI)” value with NCI60 is “Active”. In addition, the share remaining (commonly what is left of the initial amount, in per cent) at 24 h in the data set filed under Homo sapiens came out at 75%.

The record behind these values is ChEMBL document CHEMBL1153806, “Preclinical efficacy of a carboxylesterase 2-activated prodrug of doxazolidine” (J Med Chem, 2009).
